Experimental data from ChEMBL document CHEMBL1165950, “Design and synthesis of new potent anticancer pyrazoles with high FLT3 kinase inhibitory selectivity” (Bioorg Med Chem, 2010).

Columns and labels:
Assay type in all cases: functional
TK-10 = test: Growth inhibition of human TK10 cells after 48 hrs by sulforhodamine B assay; details: TK-10, 48 h; for CC50: read-out: LC50 (the source's name)
How it was run: (§1)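 NCI 60-cell screen, five-dose mode. Cells grown in RPMI 1640 with 5% FBS and 2 mM L-glutamine and plated at 5000-40,000 cells/well according to doubling time. After 24 h preincubation, a Tz plate was TCA-fixed. Five concentrations (10-fold or 1/2 log dilutions) were applied for 48 h at 37 °C. SRB staining read at 515 nm. IC50 taken from [(Ti-Tz)/(C-Tz)]×100 = 50.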

HCT-15 = test: Cytotoxicity against human HCT15 cells assessed as cell growth at 0.01 uM after 48 hrs by sulforhodamine B assay; details: HCT-15, 48 h, read-out: Activity
MOLT-4 = test: Cytotoxicity against human MOLT4 cells assessed as cell growth at 10 uM after 48 hrs by sulforhodamine B assay; details: MOLT-4, 48 h, read-out: Activity
U-251 [1] = test: Cytotoxicity against human U251 cells assessed as cell growth at 10 uM; details: read-out: Activity
How it was run: (§2)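 NCI-60 screen: cells grown in RPMI 1640 with 5% FBS and 2 mM L-glutamine, plated at 5000–40,000 cells/well according to doubling time, and preincubated 24 h at 37 °C, 5% CO2. The single 10 µM dose (DMSO stock) was added, then incubated 48 h. Cells were TCA-fixed and stained with 0.4% SRB, read at 515 nm, and growth % calculated against time-zero and control plates.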

LOX IMVI [2] = test: Cytotoxicity against human LOXIMVI cells assessed as cell growth at 0.001 uM after 48 hrs by sulforhodamine B assay; details: read-out: Activity
A549 = test: Cytotoxicity against human A549 cells assessed as cell growth at 0.001 uM after 48 hrs by sulforhodamine B assay; details: A549, 48 h, read-out: Activity
How it was run: (§3)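 NCI-60 five-dose screen. Cells were grown in RPMI 1640 with 5% FBS and 2 mM L-glutamine, plated at 5000–40,000 cells/well and preincubated for 24 h. Time-zero plates were TCA-fixed. DMSO-solubilized drug was added at five concentrations (10-fold or ½-log serial dilutions) for 48 h at 37 °C, 5% CO2. Cells were TCA-fixed, stained with 0.4% SRB and read at 515 nm. Percent growth used time-zero, control and test absorbances.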

786-0 = test: Cytotoxicity against human 786-0 cells assessed as cell growth at 0.01 uM after 48 hrs by sulforhodamine B assay; details: 786-0, 48 h, read-out: Activity; how it was run: as §3
U-251 [3] = test: Growth inhibition of human U251 cells after 48 hrs by sulforhodamine B assay; details: U-251, 48 h; for CC50: read-out: LC50 (the source's name); how it was run: as §1
M14 = test: Cytotoxicity against human M14 cells assessed as cell growth at 100 nM after 48 hrs by sulforhodamine B assay; details: M14, 48 h, read-out: Activity
LOX IMVI [4] = test: Cytotoxicity against human LOXIMVI cells assessed as cell growth at 10 uM after 48 hrs by sulforhodamine B assay; details: read-out: Activity
MDA-MB-435 = test: Cytotoxicity against human MDA-MB-435 cells assessed as cell growth at 0.001 uM after 48 hrs by sulforhodamine B assay; details: MDA-MB-435, 48 h, read-out: Activity
SR = test: Cytotoxicity against human SR cells assessed as cell growth at 10 uM after 48 hrs by sulforhodamine B assay; details: read-out: Activity
SF-539 [5] = test: Cytotoxicity against human SF539 cells assessed as cell growth at 1 uM after 48 hrs by sulforhodamine B assay; details: SF-539, 48 h, read-out: Activity
NCI-H322M [6] = test: Cytotoxicity against human NCI-H322M cells assessed as cell growth at 1 uM after 48 hrs by sulforhodamine B assay; details: read-out: Activity
MDA-MB-468 = test: Cytotoxicity against human MDA-MB-468 cells assessed as cell growth at 10 uM after 48 hrs by sulforhodamine B assay; details: MDA-MB-468, 48 h, read-out: Activity
CCRF-CEM = test: Cytotoxicity against human CCRF-CEM cells assessed as cell growth at 1 uM after 48 hrs by sulforhodamine B assay; details: read-out: Activity; how it was run: as §3
SNB-19 [7] = test: Growth inhibition of human SNB19 cells after 48 hrs by sulforhodamine B assay; details: SNB-19, 48 h; for CC50: read-out: LC50 (the source's name); how it was run: as §1
CAKI-1 = test: Cytotoxicity against human Caki1 cells assessed as cell growth at 0.01 uM after 48 hrs by sulforhodamine B assay; details: CAKI-1, 48 h, read-out: Activity
NCI-H322M [8] = test: Cytotoxicity against human NCI-H322M cells assessed as cell growth at 0.001 uM after 48 hrs by sulforhodamine B assay; details: read-out: Activity
BT-549 = test: Growth inhibition of human BT549 cells after 48 hrs by sulforhodamine B assay; details: BT-549, 48 h; for CC50: read-out: LC50 (the source's name)
How it was run: (§4)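 NCI five-dose SRB assay in RPMI 1640 with 5% FBS and 2 mM L-glutamine. Cells were preincubated 24 h, then exposed 48 h at 37 °C to five concentrations (10-fold or half-log serial dilutions from DMSO stocks). TCA fixation, SRB staining, and absorbance at 515 nm followed. IC50 was taken where [(Ti−Tz)/(C−Tz)]×100 = 50, with Tz as time-zero cell density.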

OVCAR-5 = test: Cytotoxicity against human OVCAR5 cells assessed as cell growth at 10 uM after 48 hrs by sulforhodamine B assay; details: OVCAR-5, 48 h, read-out: Activity
OVCAR-4 = test: Growth inhibition of human OVCAR4 cells after 48 hrs by sulforhodamine B assay; details: OVCAR-4, 48 h; for CC50: read-out: LC50 (the source's name); how it was run: as §1
COLO 205 = test: Growth inhibition of human COLO205 cells after 48 hrs by sulforhodamine B assay; details: COLO 205, 48 h; for CC50: read-out: LC50 (the source's name); how it was run: as §4
T47D = test: Cytotoxicity against human T47D cells assessed as cell growth at 0.001 uM after 48 hrs by sulforhodamine B assay; details: read-out: Activity
HT-29 = test: Cytotoxicity against human HT-29 cells assessed as cell growth at 10 uM after 48 hrs by sulforhodamine B assay; details: HT-29, 48 h, read-out: Activity
SF-539 [9] = test: Growth inhibition of human SF539 cells after 48 hrs by sulforhodamine B assay; details: SF-539, 48 h; for CC50: read-out: LC50 (the source's name); how it was run: as §1
Malme-3M = test: Growth inhibition of human MALME-3M cells after 48 hrs by sulforhodamine B assay; details: for CC50: read-out: LC50 (the source's name); how it was run: as §1
SNB-19 [10] = test: Cytotoxicity against human SNB19 cells assessed as cell growth at 0.001 uM after 48 hrs by sulforhodamine B assay; details: SNB-19, 48 h, read-out: Activity
SF-268 = test: Cytotoxicity against human SF268 cells assessed as cell growth at 10 uM; details: read-out: Activity; how it was run: as §2

COc1cc(C)cc(-c2nn(CC#N)cc2-c2ccnc(-c3ccc(N(C)C)cc3)c2)c1 was tested, and the GI50 (TK-10) was 0.101 µM, the TGI (TK-10) was 78.9 µM and the CC50 (TK-10) was > 100 µM. For the same molecule, the growth at 0.01 µM (HCT-15) was 92%, the growth at 10 µM (MOLT-4) was 1% and the growth at 10 µM (U-251 [1]) was -9.99%. The growth at 0.001 µM (LOX IMVI [2]) was 98%, the growth at 0.001 µM (A549) was 97% and the growth at 0.01 µM (786-0) was 96%. For the same molecule, the GI50 (U-251 [3]) was 0.415 µM, the TGI (U-251 [3]) was 5.86 µM and the CC50 (U-251 [3]) was > 100 µM. For the same molecule, the growth at 0.1 µM (M14) was -12%, the growth at 10 µM (LOX IMVI [4]) was -23% and the growth at 0.001 µM (MDA-MB-435) was 103%. For the same molecule, the growth at 10 µM (SR) was 8%, the growth at 1 µM (SF-539 [5]) was -35% and the growth at 1 µM (NCI-H322M [6]) was 52%. The growth at 10 µM (MDA-MB-468) was -63%, the growth at 1 µM (CCRF-CEM) was 16% and the GI50 (SNB-19 [7]) was 0.567 µM. The TGI (SNB-19 [7]) was > 100 µM, the CC50 (SNB-19 [7]) was > 100 µM and the growth at 0.01 µM (CAKI-1) was 92%. For the same molecule, the growth at 0.001 µM (NCI-H322M [8]) was 99%, the GI50 (BT-549) was 1.62 µM and the TGI (BT-549) was 7.33 µM. For the same molecule, the CC50 (BT-549) was > 100 µM, the growth at 10 µM (OVCAR-5) was 15% and the GI50 (OVCAR-4) was 0.549 µM. The TGI (OVCAR-4) was > 100 µM, the CC50 (OVCAR-4) was > 100 µM and the GI50 (COLO 205) was 0.32 µM. For the same molecule, the TGI (COLO 205) was 7.69 µM, the CC50 (COLO 205) was 3.91 µM and the growth at 0.001 µM (T47D) was 102%. For the same molecule, the growth at 10 µM (HT-29) was -66%, the GI50 (SF-539 [9]) was 0.259 µM and the TGI (SF-539 [9]) was 0.596 µM. The CC50 (SF-539 [9]) was > 100 µM, the TGI (Malme-3M) was > 100 µM and the CC50 (Malme-3M) was > 100 µM. For the same molecule, the growth at 0.001 µM (SNB-19 [10]) was 102% and the growth at 10 µM (SF-268) was 24.5%.

In the case of Cc1cc(O)cc(-c2nn(CC#N)cc2-c2ccnc(-c3ccc(N(C)C)cc3)c2)c1, the GI50 (TK-10) is reported as 8.4 µM, the TGI (TK-10) is reported as 57.8 µM and the CC50 (TK-10) is reported as > 100 µM. For the same molecule, the growth at 0.01 µM (HCT-15) was 92%, the growth at 10 µM (MOLT-4) was -6% and the growth at 10 µM (U-251 [1]) was 17.1%. For the same molecule, the growth at 0.001 µM (LOX IMVI [2]) was 103%, the growth at 0.001 µM (A549) was 104% and the growth at 0.01 µM (786-0) was 88%. The GI50 (U-251 [3]) was 3.14 µM, the TGI (U-251 [3]) was 12.9 µM and the CC50 (U-251 [3]) was 61.3 µM. It also gave a growth at 0.1 µM (M14) of 82%, a growth at 10 µM (LOX IMVI [4]) of -87% and a growth at 0.001 µM (MDA-MB-435) of 99%. For the same molecule, the growth at 10 µM (SR) was 4%, the growth at 1 µM (SF-539 [5]) was -34% and the growth at 1 µM (NCI-H322M [6]) was 38%. The growth at 10 µM (MDA-MB-468) was -61%, the growth at 1 µM (CCRF-CEM) was 13% and the GI50 (SNB-19 [7]) was 4.54 µM. The TGI (SNB-19 [7]) was 43.9 µM, the CC50 (SNB-19 [7]) was > 100 µM and the growth at 0.01 µM (CAKI-1) was 102%. For the same molecule, the growth at 0.001 µM (NCI-H322M [8]) was 94%, the GI50 (BT-549) was 2.77 µM and the TGI (BT-549) was 12.1 µM. The CC50 (BT-549) was > 100 µM, the growth at 10 µM (OVCAR-5) was -18% and the GI50 (OVCAR-4) was 4.85 µM. For the same molecule, the TGI (OVCAR-4) was > 100 µM, the CC50 (OVCAR-4) was > 100 µM and the GI50 (COLO 205) was 1.95 µM. The TGI (COLO 205) was 4.13 µM, the CC50 (COLO 205) was 87.8 µM and the growth at 0.001 µM (T47D) was 93%. It also gave a growth at 10 µM (HT-29) of -52%, a GI50 (SF-539 [9]) of 2.12 µM and a TGI (SF-539 [9]) of 5.33 µM. It also gave a CC50 (SF-539 [9]) of 27.3 µM, a GI50 (Malme-3M) of 4.56 µM and a TGI (Malme-3M) of 39.2 µM. For the same molecule, the CC50 (Malme-3M) was > 100 µM, the growth at 0.001 µM (SNB-19 [10]) was 96% and the growth at 10 µM (SF-268) was 59.5%.
